Tests used:
[1] = target: dSAMTOR (WT, full-length) (Drosophila melanogaster, UniProt Q9W138); assay: ITC ligand binding, WT dSAMTOR; details: ITC, 25°C, WT dSAMTOR
Procedure, shortened: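 Full-length dSAMTOR was expressed as His6-SUMO fusion in E. coli BL21 (DE3), Ni-NTA purified, tag-cleaved, then gel-filtered into 10 mM Hepes pH 7.5, 150 mM NaCl, 1 mM DTT. ITC ran at 25°C: 20 × 2 µl injections of 1 mM SAM or SAH into 0.2 mM protein, discarding an initial 0.8 µl injection, with a buffer background titration. Single-site nonlinear least-squares fit gave ΔH, n and Kd.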

[2] = target: V66W/E67P mutant dSAMTOR (Drosophila melanogaster, UniProt Q9W138, E67P/V66W); assay: ITC ligand binding, V66W/E67P dSAMTOR; details: ITC, 25°C, V66W/E67P dSAMTOR
Procedure, shortened: (§1)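 Tag-free dSAMTOR, expressed as His6-SUMO fusion in E. coli BL21(DE3), purified by Ni-NTA and gel filtration into 10 mM Hepes pH 7.5, 150 mM NaCl, 1 mM DTT. At 25°C, 1 mM SAM or SAH was titrated into 0.2 mM protein over 20 injections, with a background titration into buffer. Single-site fit gave Kd, ΔH and n; ΔG and ΔS were calculated. Runs: three for measurable binding, two for undetectable binding.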

[3] = target: D162A mutant dSAMTOR (Drosophila melanogaster, UniProt Q9W138, D162A); assay: ITC ligand binding, D162A dSAMTOR; details: 25°C, ND = not detected
Procedure, shortened: as §1

[4] = target: L163A mutant dSAMTOR (Drosophila melanogaster, UniProt Q9W138, F163A); assay: ITC ligand binding, L163A dSAMTOR; details: 25°C, L163A dSAMTOR (text b27: F163A), ND = not detected
Procedure, shortened: as §1

[5] = target: Y201A mutant dSAMTOR (Drosophila melanogaster, UniProt Q9W138, Y201A); assay: ITC ligand binding, Y201A dSAMTOR
Procedure, shortened: as §1

[6] = target: L197A mutant dSAMTOR (Drosophila melanogaster, UniProt Q9W138, L197A); assay: ITC ligand binding, L197A dSAMTOR; details: 25°C, ND = not detected
Procedure, shortened: as §1

[7] = target: R73A mutant dSAMTOR (Drosophila melanogaster, UniProt Q9W138, R73A); assay: ITC ligand binding, R73A dSAMTOR; details: 25°C, ND = not detected
Procedure, shortened: as §1

[8] = target: M202A mutant dSAMTOR (Drosophila melanogaster, UniProt Q9W138, M202A); assay: ITC ligand binding, M202A dSAMTOR; details: 25°C, ND = not detected
Procedure, shortened: as §1

[9] = target: F135A mutant dSAMTOR (Drosophila melanogaster, UniProt Q9W138, F135A); assay: ITC ligand binding, F135A dSAMTOR; details: ITC
Procedure, shortened: as §1

[10] = target: T1, hSAMTOR (WT) interaction with GATOR1-KICSTOR (Homo sapiens, UniProt Q1RMZ1); details: previous cell biology data; cited from earlier work
T1 sequence (Q1RMZ1 1-405): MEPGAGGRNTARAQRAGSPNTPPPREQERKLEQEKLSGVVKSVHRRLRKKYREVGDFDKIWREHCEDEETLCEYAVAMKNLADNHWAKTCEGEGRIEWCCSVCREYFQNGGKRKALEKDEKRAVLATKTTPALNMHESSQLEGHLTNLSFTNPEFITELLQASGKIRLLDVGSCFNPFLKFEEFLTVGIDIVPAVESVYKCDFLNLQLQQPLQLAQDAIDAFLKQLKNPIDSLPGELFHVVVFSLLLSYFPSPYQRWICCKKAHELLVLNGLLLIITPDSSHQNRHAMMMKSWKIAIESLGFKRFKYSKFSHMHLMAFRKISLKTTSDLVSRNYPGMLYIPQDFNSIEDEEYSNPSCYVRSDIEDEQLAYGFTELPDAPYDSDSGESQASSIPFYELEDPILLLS

[11] = target: L151A mutant dSAMTOR (Drosophila melanogaster, UniProt Q9W138, L151A); assay: ITC ligand binding, L151A dSAMTOR; details: 25°C, ND = not detected
Procedure, shortened: as §1

[12] = target: D150A mutant dSAMTOR (Drosophila melanogaster, UniProt Q9W138, D150A); assay: ITC ligand binding, D150A dSAMTOR; details: 25°C, ND = not detected
Procedure, shortened: as §1

[13] = target: N-terminal truncated dSAMTOR (Δ1-64) (Drosophila melanogaster, UniProt Q9W138); assay: ITC ligand binding, Δ1-64 dSAMTOR; details: ITC, 25°C, Δ1-64 dSAMTOR
Procedure, shortened: as §1

[14] = target: hSAMTOR; details: read-out: dissociation constant (Kd); cited from earlier work

F135A mutant dSAMTOR, sequence (Q9W138 whole entry F135A): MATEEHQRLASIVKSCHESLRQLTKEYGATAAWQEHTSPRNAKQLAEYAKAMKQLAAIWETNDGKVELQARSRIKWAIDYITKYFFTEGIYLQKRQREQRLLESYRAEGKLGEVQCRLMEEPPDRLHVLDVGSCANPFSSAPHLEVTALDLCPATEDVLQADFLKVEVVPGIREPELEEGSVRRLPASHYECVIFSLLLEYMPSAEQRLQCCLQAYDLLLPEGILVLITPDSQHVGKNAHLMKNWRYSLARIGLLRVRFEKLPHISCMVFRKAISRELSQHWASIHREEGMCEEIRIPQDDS
V66W/E67P mutant dSAMTOR, sequence (Q9W138 whole entry V66W/E67P, the tested form may be a part): as the sequence (Q9W138 whole entry F135A) above, with V66W, E67P, A135F counted along it
N-terminal truncated dSAMTOR (Δ1-64), sequence (Q9W138 65-302, stated change not applied): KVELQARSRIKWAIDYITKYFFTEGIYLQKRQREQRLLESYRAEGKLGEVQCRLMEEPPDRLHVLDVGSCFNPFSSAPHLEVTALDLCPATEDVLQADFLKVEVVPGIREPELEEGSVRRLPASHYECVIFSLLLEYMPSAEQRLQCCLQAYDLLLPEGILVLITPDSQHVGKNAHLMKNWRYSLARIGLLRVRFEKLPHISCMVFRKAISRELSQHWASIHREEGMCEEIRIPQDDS
Y201A mutant dSAMTOR, sequence (Q9W138 whole entry Y201A): as the sequence (Q9W138 whole entry F135A) above, with A135F, Y201A counted along it
dSAMTOR (WT, full-length), sequence (Q9W138 whole entry, the tested form may be a part): as the sequence (Q9W138 whole entry F135A) above, with A135F counted along it
M202A mutant dSAMTOR, sequence (Q9W138 whole entry M202A): as the sequence (Q9W138 whole entry F135A) above, with A135F, M202A counted along it
L197A mutant dSAMTOR, sequence (Q9W138 whole entry L197A): as the sequence (Q9W138 whole entry F135A) above, with A135F, L197A counted along it
R73A mutant dSAMTOR, sequence (Q9W138 whole entry R73A): as the sequence (Q9W138 whole entry F135A) above, with R73A, A135F counted along it
D162A mutant dSAMTOR, sequence (Q9W138 whole entry D162A): as the sequence (Q9W138 whole entry F135A) above, with A135F, D162A counted along it
L163A mutant dSAMTOR, sequence (Q9W138 whole entry F163A): as the sequence (Q9W138 whole entry F135A) above, with A135F, F163A counted along it
D150A mutant dSAMTOR, sequence (Q9W138 whole entry D150A): as the sequence (Q9W138 whole entry F135A) above, with A135F, D150A counted along it
L151A mutant dSAMTOR, sequence (Q9W138 whole entry L151A): as the sequence (Q9W138 whole entry F135A) above, with A135F, L151A counted along it

Nc1ncnc2c1ncn2[C@@H]1O[C@H](CO)[C@@H](O)[C@H]1O [adenosine]
Kd [1]: no measurable binding

CSCC[C@H](N)C(=O)O [methionine]
Kd [1]: no measurable binding

Nc1ncnc2c1ncn2[C@@H]1O[C@H](CSCC[C@H](N)C(=O)O)[C@@H](O)[C@H]1O [SAH, S-adenosyl-L-homocysteine]
Kd [1]: 8.7 ± 0.92 µM
TΔS [1]: -2.99 kcal/mol
n value [1]: 0.81 ± 0.09
ΔH [1]: -9.94 ± 1.48 kcal/mol
Kd [2]: 11.3 ± 0.37 µM
n value [2]: 1.02 ± 0.02
ΔH [2]: -5.09 ± 0.12 kcal/mol
Kd [3]: completely abolish SAH binding
Kd [4]: completely abolish SAH binding
Kd ([5]; 25°C, Y201A dSAMTOR): 67.3 ± 6.03 µM
TΔS ([5]; 25°C, Y201A dSAMTOR): 2.80 kcal/mol
n value ([5]; 25°C, Y201A dSAMTOR): 0.74 ± 0.02
ΔH ([5]; 25°C, Y201A dSAMTOR): -2.89 ± 0.17 kcal/mol
decrease of binding affinity compared to the WT dSAMTOR ([5]; Y201A vs WT dSAMTOR): 7.7 fold
Kd [6]: completely abolish SAH binding
Kd [7]: completely abolish SAH binding
Kd [8]: completely abolish SAH binding
increase of binding affinity compared to the WT dSAMTOR ([9]; F135A vs WT dSAMTOR): < 2 fold
Kd ([9]; 25°C, F135A dSAMTOR): 4.76 ± 0.71 µM
TΔS ([9]; 25°C, F135A dSAMTOR): -1.26 kcal/mol
n value ([9]; 25°C, F135A dSAMTOR): 0.80 ± 0.02
ΔH ([9]; 25°C, F135A dSAMTOR): -8.52 ± 0.51 kcal/mol
effect of ligand binding on interaction of hSAMTOR with GATOR1-KICSTOR [10]: can disrupt the interaction of hSAMTOR with GATOR1-KICSTOR
Kd [11]: completely abolish SAH binding
Kd [12]: completely abolish SAH binding
Kd [13]: 13.1 ± 0.8 µM
TΔS [13]: -8.08 kcal/mol
n value [13]: 0.67 ± 0.04
ΔH [13]: -14.70 ± 1.05 kcal/mol
Kd [14]: 4.6 µM

Reference: paper PMC10883374 (Science Advances, 2022)
